Experimental findings from ChEMBL document CHEMBL4699542, “Design and synthesis of novel methoxypyridine-derived gamma-secretase modulators” (Bioorg Med Chem, 2020) are described below.

By IC50 is commonly meant the midpoint of a concentration-inhibition curve.

Converted amounts (≈) assume the structure as drawn. Some results are limits rather than exact numbers.

The nature of data set [1]: Kinetic aqueous solubility of the compound in pH 7.4 PBS buffer by UV/Visible absorbance analysis. The data set is classed as physicochemical. The note with it: read-out: Kinetic_solubility. Summed up: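 Kinetic solubility determined in PBS at pH 7.4 by UV/Vis absorbance, reported in μM.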
In a further data set the target is Gamma-secretase. Briefly: Modulation of gamma secretase in human SH-SY5Y cells overexpressing wild type APP751 assessed as inhibition of amyloid beta (35 to 42 residues) formation incubated for overnight by ELISA. The data set is classed as cell-based. Summed up:
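SHSY5Y-APP751 cells plated at 75K/well and incubated overnight at 37 °C, then treated 24 h over 10 concentrations ([…]–10 μM, 1:3.16 steps, in duplicate). Medium Aβ42 measured by sandwich ELISA (Aβ35–42 capture, AP-conjugated Aβ1–12 detection, CDP-Star luminescence) against an Aβ42 standard curve.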

The nature of data set [2]: Metabolic stability in human liver microsomes assessed as parent compound remaining at 1 uM incubated for 30 mins. The format is ADME, Microsome. The following applies: microsomes, 0.5 h, 1 µM. Summed up: (§1)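 Test compound at 1 μM incubated 30 min with human, rat or mouse liver microsomes (1 mg/mL); parent remaining expressed as %.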
(In general: Microsomes from liver hold many membrane-bound enzymes, among them those of drug oxidation.)

Data set [3] is described as follows: Metabolic stability in rat liver microsomes assessed as parent compound remaining at 1 uM incubated for 30 mins. The data set is classed as ADME, Microsome. The note with it: 0.5 h. Summed up: as §1
A short description of data set [4]: Metabolic stability in mouse liver microsomes assessed as parent compound remaining at 1 uM incubated for 30 mins. The format is ADME, Microsome. The note with it: 0.5 h. The essentials:
as §1

A further data set deals with Cytochrome P450 3A4 (Homo sapiens, UniProt P08684). Briefly: Inhibition of recombinant CYP3A4 (unknown origin) by fluorescence-based assay. The format is ADME.
Cytochrome P450 3A4, sequence (P08684 whole entry): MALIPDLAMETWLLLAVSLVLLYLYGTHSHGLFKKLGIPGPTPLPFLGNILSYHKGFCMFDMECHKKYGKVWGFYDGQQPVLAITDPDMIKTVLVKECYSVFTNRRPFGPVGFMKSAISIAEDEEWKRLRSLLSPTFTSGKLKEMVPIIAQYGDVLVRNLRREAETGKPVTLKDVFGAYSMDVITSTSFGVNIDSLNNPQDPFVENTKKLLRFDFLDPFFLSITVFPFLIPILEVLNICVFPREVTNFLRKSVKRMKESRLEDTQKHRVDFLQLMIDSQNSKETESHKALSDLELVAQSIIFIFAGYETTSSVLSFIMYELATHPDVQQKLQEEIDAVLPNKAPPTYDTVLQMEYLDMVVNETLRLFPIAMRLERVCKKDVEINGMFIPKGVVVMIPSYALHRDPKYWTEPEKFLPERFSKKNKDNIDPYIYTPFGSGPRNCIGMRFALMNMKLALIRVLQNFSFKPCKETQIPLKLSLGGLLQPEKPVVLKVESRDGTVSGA
In the next data set the target is T1, Cytochrome P450 1A2 (Homo sapiens, UniProt P05177).
T1 sequence (P05177 whole entry): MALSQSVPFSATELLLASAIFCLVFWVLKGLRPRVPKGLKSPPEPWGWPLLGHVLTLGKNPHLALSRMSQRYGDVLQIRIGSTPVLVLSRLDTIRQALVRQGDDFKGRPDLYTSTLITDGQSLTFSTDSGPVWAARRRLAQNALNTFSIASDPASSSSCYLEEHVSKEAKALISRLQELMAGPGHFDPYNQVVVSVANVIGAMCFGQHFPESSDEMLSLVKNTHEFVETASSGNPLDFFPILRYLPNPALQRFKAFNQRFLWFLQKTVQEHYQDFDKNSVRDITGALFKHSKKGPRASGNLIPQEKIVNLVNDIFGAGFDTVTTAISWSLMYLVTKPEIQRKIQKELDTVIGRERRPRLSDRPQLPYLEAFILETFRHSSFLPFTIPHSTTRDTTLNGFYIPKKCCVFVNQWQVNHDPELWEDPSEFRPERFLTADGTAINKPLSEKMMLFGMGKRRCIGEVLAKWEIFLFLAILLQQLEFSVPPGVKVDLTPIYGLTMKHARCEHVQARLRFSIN
Briefly: Inhibition of recombinant CYP1A2 (unknown origin) by fluorescence-based assay. The data set is classed as ADME. Summed up:
(§2)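 Recombinant CYP isoforms (five tested) screened for inhibition in fluorescence-based assays; IC50 in μM.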

A further data set deals with Cytochrome P450 2C9 (Homo sapiens, UniProt P11712). Briefly: Inhibition of recombinant CYP2C9 (unknown origin) by fluorescence-based assay. The format is ADME. The essentials: as §2
Cytochrome P450 2C9, sequence (P11712 whole entry): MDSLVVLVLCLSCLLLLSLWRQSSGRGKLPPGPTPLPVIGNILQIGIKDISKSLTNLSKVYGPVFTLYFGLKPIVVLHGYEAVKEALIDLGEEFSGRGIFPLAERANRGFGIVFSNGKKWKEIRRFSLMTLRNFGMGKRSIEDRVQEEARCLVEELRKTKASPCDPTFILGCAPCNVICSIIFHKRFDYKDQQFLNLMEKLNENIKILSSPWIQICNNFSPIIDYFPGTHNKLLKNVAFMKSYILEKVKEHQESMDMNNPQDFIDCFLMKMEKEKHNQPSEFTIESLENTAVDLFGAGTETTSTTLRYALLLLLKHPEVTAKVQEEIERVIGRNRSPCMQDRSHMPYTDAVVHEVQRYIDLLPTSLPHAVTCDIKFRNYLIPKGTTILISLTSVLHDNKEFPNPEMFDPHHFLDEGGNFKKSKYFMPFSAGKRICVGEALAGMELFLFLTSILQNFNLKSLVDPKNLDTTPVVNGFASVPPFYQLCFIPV
The target of a further data set is Cytochrome P450 2C19 (Homo sapiens, UniProt P33261). Briefly: Inhibition of recombinant CYP2C19 (unknown origin) by fluorescence-based assay. The data set is classed as ADME. Summed up:
as §2

Another data set addresses Cytochrome P450 2D6 (Homo sapiens, UniProt P10635). Briefly: Inhibition of recombinant CYP2D6 (unknown origin) by fluorescence-based assay. The data set is classed as ADME. Summed up:
as §2

Cytochrome P450 2D6, sequence (P10635 whole entry): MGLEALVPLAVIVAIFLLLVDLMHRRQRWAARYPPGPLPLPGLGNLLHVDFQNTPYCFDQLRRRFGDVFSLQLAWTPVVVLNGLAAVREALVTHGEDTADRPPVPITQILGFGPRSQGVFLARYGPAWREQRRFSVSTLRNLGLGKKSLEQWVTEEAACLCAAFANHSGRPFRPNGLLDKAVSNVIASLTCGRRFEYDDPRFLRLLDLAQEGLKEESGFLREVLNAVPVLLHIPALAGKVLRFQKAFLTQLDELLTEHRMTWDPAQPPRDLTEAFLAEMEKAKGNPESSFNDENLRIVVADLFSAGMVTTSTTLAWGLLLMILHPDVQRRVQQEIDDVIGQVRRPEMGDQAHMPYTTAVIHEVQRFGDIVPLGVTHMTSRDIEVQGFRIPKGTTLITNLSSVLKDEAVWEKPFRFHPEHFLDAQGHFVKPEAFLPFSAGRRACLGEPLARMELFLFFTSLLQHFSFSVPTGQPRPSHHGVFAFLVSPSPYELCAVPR
Cytochrome P450 2C19, sequence (P33261 whole entry): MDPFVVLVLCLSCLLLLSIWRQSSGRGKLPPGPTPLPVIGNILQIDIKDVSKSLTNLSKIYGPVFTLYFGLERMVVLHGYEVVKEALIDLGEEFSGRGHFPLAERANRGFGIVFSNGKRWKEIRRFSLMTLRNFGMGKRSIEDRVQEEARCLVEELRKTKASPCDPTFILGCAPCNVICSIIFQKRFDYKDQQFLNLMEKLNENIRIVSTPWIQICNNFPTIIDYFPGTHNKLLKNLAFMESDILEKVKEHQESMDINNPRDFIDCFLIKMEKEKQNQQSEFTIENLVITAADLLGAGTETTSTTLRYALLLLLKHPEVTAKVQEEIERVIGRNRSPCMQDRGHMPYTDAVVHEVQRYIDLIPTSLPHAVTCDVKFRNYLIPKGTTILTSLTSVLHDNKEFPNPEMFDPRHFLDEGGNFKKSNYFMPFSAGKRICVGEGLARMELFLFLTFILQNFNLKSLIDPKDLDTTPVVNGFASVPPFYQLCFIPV

Regarding `COc1nc(-c2csc(Nc3c4c(nn3C(C)C)CCCC4)n2)ccc1-n1cnc(C)c1`, the solubility kinetic in data set [1] came out at 3.3 µM (≈ 1.48 µg/mL). The half-inhibitory concentration (IC50) at Gamma-secretase amounted to 46 nM. The Stabilty came to 10% in [2], 64% in data set [3] and 45% in data set [4].

Take `CCn1nc(C(C)(C)C)cc1Nc1nc(-c2ccc(-n3cnc(C)c3)nc2)cs1`: the solubility kinetic in [1] was less than 1.6 µM. Moreover, the IC50 at Gamma-secretase came out at 292 nM. For the same compound, the figures for the Stabilty in data set [2], in data set [3] and in data set [4] were 43%, 60% and 87%, respectively.

As to `CCn1nc2c(c1Nc1nc(-c3ccc(-n4cnc(C)c4)c(OC)n3)cs1)CCCCC2`, the solubility kinetic in data set [1] stood at 4.3 µM (≈ 1.93 µg/mL). In addition, the 50% inhibitory concentration (IC50) at Gamma-secretase is 32 nM; on Cytochrome P450 3A4 it was 11000 nM; at Cytochrome P450 1A2, more than 100000 nM; at Cytochrome P450 2C9, 37000 nM; on Cytochrome P450 2C19 it was 85000 nM; on Cytochrome P450 2D6, more than 100000 nM. In addition, the Stabilty amounted to 0.1% in [2], 41% in [3] and 15% in data set [4].

In the case of `COc1nc(-c2csc(Nc3cc(C(C)(C)C)nn3CCF)n2)ccc1-n1cnc(C)c1`, the solubility kinetic in [1] was determined as 3.3 µM (≈ 1.5 µg/mL). The IC50 was 73 nM on Gamma-secretase; 40 nM at Cytochrome P450 3A4; 64000 nM on Cytochrome P450 1A2; 4100 nM at Cytochrome P450 2C9; 3300 nM on Cytochrome P450 2C19; more than 100000 nM at Cytochrome P450 2D6. Also, the Stabilty in data set [2] is 49%; in data set [3], 86%; in data set [4], 67%.

With `COc1nc(-c2csc(Nc3c4c(nn3C3CCOC3)CCCC4)n2)ccc1-n1cnc(C)c1` (racemic), the solubility kinetic in data set [1] amounted to 19 µM (≈ 9.07 µg/mL). The IC50 on Gamma-secretase is 102 nM. Besides, the values for the Stabilty in [2], in data set [3] and in data set [4] were 2.1%, 42% and 70%, respectively.

On to `COc1nc(-c2csc(Nc3c4c(nn3C(C)(C)C)CCC4)n2)ccc1-n1cnc(C)c1`, for which the solubility kinetic in [1] turned out to be 3.9 µM (≈ 1.75 µg/mL). For the same compound, the IC50 on Gamma-secretase amounted to 62 nM. In addition, the Stabilty in data set [2] is given as 21%; in data set [3], 55%; in [4], 20%.

Take `CCn1nc2c(c1Nc1nc(-c3ccc(-n4cnc(C)c4)c(OC)n3)cs1)C(C)CC2(C)C` (racemic): the solubility kinetic in data set [1] came to 9.2 µM (≈ 4.27 µg/mL). Also, the IC50 was 72 nM at Gamma-secretase; 1500 nM at Cytochrome P450 3A4; more than 100000 nM on Cytochrome P450 1A2; 35000 nM on Cytochrome P450 2C9; 33000 nM at Cytochrome P450 2C19; more than 100000 nM on Cytochrome P450 2D6. Moreover, the figures for the Stabilty in data set [2], in data set [3] and in [4] were 12%, 38% and 21%, respectively.

For the compound `COc1nc(-c2csc(Nc3c4c(nn3C)CCCC4)n2)ccc1-n1cnc(C)c1`, the solubility kinetic in data set [1] amounted to 15 µM (≈ 6.32 µg/mL). In addition, at Gamma-secretase, the concentration for half-maximal inhibition (IC50) was 105 nM. The Stabilty is reported as 36% in [2], 60% in data set [3] and 34% in [4].

`COc1nc(-c2csc(Nc3cc(C(C)(C)C)nn3CC(F)(F)F)n2)ccc1-n1cnc(C)c1`: the solubility kinetic in data set [1] stood at 1.7 µM (≈ 0.836 µg/mL). Further, the IC50 on Gamma-secretase was 73 nM; at Cytochrome P450 3A4 it was 1000 nM; on Cytochrome P450 1A2, 18000 nM; on Cytochrome P450 2C9 it was 20000 nM; on Cytochrome P450 2C19 it was 9000 nM; at Cytochrome P450 2D6, more than 100000 nM. The values for the Stabilty in data set [2], in data set [3] and in data set [4] were 47%, 90% and 93%, respectively.

Turning to `COc1nc(-c2csc(Nc3c4c(nn3CCN3CCOCC3)CCCC4)n2)ccc1-n1cnc(C)c1`, the solubility kinetic in data set [1] is 70 µM (≈ 36.4 µg/mL). The IC50 at Gamma-secretase was 177 nM. For the same compound, the Stabilty in data set [2] was 0%; in data set [3], 22%; in data set [4] it was 11%.

As for `COCCn1nc2c(c1Nc1nc(-c3ccc(-n4cnc(C)c4)c(OC)n3)cs1)CCCC2`, in [1], the solubility kinetic came to 20 µM (≈ 9.31 µg/mL). Moreover, the IC50 on Gamma-secretase was 144 nM. In addition, the Stabilty in data set [2] is reported as 1.8%; in [3], 45%; in [4], 29%.

`COc1nc(-c2csc(Nc3c4c(nn3C3CCC3)CCCC4)n2)ccc1-n1cnc(C)c1`: in data set [1], the solubility kinetic is 30 µM (≈ 13.8 µg/mL). The IC50 at Gamma-secretase was 64 nM; at Cytochrome P450 3A4, 590 nM; at Cytochrome P450 1A2, more than 100000 nM; on Cytochrome P450 2C9 it was 660 nM; on Cytochrome P450 2C19, 1600 nM; at Cytochrome P450 2D6, more than 100000 nM. The Stabilty in [2] is 9.5%; in [3] it was 42%; in [4], 44%.

On to `COc1nc(-c2csc(Nc3c4c(nn3C(C)C)CCC4)n2)ccc1-n1cnc(C)c1`, for which the solubility kinetic in data set [1] amounted to 5.7 µM (≈ 2.48 µg/mL). The IC50 on Gamma-secretase was determined as 90 nM. The results for the Stabilty in data set [2], in [3] and in data set [4] were 23%, 56% and 34%, respectively.

On to `COc1nc(-c2csc(Nc3c4c(nn3CCCN3CCOCC3)CCCC4)n2)ccc1-n1cnc(C)c1`, for which the solubility kinetic in data set [1] came out at 39 µM (≈ 20.9 µg/mL). For the same compound, the concentration for half-maximal inhibition (IC50) at Gamma-secretase turned out to be 126 nM. Further, the Stabilty came out at 1.9% in data set [2], 6.4% in [3] and 0.7% in data set [4].

For the compound `COc1nc(-c2csc(Nc3c4c(nn3CCO)CCC4)n2)ccc1-n1cnc(C)c1`, in data set [1], the solubility kinetic turned out to be 29 µM (≈ 12.7 µg/mL). Moreover, the IC50 on Gamma-secretase is 75 nM; on Cytochrome P450 3A4, less than 50 nM; on Cytochrome P450 1A2, more than 100000 nM; at Cytochrome P450 2C9, 50000 nM; on Cytochrome P450 2C19, 9200 nM; on Cytochrome P450 2D6 it was more than 100000 nM. Moreover, the Stabilty in data set [2] worked out at 42%; in [3], 86%; in data set [4] it was 73%.

As to `COc1nc(-c2csc(Nc3cc(C(C)(C)C)nn3C(C)C)n2)ccc1-n1cnc(C)c1`, the solubility kinetic in data set [1] was found to be 23 µM (≈ 10.4 µg/mL). The IC50 was 64 nM at Gamma-secretase; 2300 nM at Cytochrome P450 3A4; more than 100000 nM at Cytochrome P450 1A2; 14000 nM at Cytochrome P450 2C9; 14000 nM on Cytochrome P450 2C19; more than 100000 nM on Cytochrome P450 2D6. The Stabilty in data set [2] is on record as 21%; in data set [3], 75%; in data set [4] it was 40%.

Take `COc1nc(-c2csc(Nc3c4c(nn3CC(F)(F)F)CCCC4)n2)ccc1-n1cnc(C)c1`: the solubility kinetic in [1] worked out at 7.4 µM (≈ 3.62 µg/mL). In addition, the IC50 on Gamma-secretase is 57 nM. For the same compound, the Stabilty in [2] was found to be 13%; in [3] it was 41%; in data set [4], 39%.

Take `COc1nc(-c2csc(Nc3c4c(nn3CCCO)CCCC4)n2)ccc1-n1cnc(C)c1`: the solubility kinetic in [1] was 23 µM (≈ 10.7 µg/mL). The IC50 on Gamma-secretase was 50 nM; at Cytochrome P450 3A4, 2200 nM; on Cytochrome P450 1A2, more than 100000 nM; at Cytochrome P450 2C9 it was more than 100000 nM; at Cytochrome P450 2C19 it was 31000 nM; on Cytochrome P450 2D6, more than 100000 nM. Further, the figures for the Stabilty in [2], in [3] and in data set [4] were 17%, 52% and 32%, respectively.

Take `COc1nc(-c2csc(Nc3c4c(nn3C3CCC3)CCC4)n2)ccc1-n1cnc(C)c1`: the solubility kinetic in data set [1] stood at 2.7 µM (≈ 1.21 µg/mL). For the same compound, the half-inhibitory concentration (IC50) on Gamma-secretase turned out to be 21 nM. Moreover, the Stabilty was 3% in data set [2], 37% in data set [3] and 26% in [4].

Turning to `CCn1nc(C(C)(C)C)cc1Nc1nc(-c2ccc(-n3cnc(C)c3)c(OC)n2)cs1`, in data set [1], the solubility kinetic was 15 µM (≈ 6.56 µg/mL). Further, the concentration for half-maximal inhibition (IC50) on Gamma-secretase was 114 nM. In addition, the results for the Stabilty in data set [2], in data set [3] and in data set [4] were 38%, 89% and 67%, respectively.
